One experiment concerns the target AURORA-A^K162R (Homo sapiens, UniProt O14965+Q96SW2, I57V/K162R). The experiment is described as follows: Immunoblot of HA-tagged kinase-dead AURORA-A^K162R. To be noted: 1 µM, 18 hours. Format: cell-based. For orientation: In western blotting, separated proteins are transferred to a membrane and probed.
The target in another experiment is T1, AURORA-A^D274N (Homo sapiens, UniProt O14965, D274N).
T1 sequence (O14965 1-403 D274N): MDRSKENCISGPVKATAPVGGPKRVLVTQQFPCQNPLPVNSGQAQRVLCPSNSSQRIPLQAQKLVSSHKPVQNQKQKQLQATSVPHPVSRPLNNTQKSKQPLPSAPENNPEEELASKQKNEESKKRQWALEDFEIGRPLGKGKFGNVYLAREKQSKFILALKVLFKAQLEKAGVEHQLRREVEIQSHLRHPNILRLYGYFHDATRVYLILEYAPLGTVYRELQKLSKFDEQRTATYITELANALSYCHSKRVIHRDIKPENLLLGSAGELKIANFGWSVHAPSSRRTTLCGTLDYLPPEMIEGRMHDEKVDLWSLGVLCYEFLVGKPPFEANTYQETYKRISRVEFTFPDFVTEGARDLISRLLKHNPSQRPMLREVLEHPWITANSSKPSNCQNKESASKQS
The experiment is described as follows: Immunoblot of HA-tagged kinase-dead AURORA-A^D274N. Format: cell-based. The following applies: 1 µM, 18 hours.

In another experiment the target is T2, ACAD10 (Homo sapiens, UniProt Q6JQN1).
T2 sequence (Q6JQN1 1-1059): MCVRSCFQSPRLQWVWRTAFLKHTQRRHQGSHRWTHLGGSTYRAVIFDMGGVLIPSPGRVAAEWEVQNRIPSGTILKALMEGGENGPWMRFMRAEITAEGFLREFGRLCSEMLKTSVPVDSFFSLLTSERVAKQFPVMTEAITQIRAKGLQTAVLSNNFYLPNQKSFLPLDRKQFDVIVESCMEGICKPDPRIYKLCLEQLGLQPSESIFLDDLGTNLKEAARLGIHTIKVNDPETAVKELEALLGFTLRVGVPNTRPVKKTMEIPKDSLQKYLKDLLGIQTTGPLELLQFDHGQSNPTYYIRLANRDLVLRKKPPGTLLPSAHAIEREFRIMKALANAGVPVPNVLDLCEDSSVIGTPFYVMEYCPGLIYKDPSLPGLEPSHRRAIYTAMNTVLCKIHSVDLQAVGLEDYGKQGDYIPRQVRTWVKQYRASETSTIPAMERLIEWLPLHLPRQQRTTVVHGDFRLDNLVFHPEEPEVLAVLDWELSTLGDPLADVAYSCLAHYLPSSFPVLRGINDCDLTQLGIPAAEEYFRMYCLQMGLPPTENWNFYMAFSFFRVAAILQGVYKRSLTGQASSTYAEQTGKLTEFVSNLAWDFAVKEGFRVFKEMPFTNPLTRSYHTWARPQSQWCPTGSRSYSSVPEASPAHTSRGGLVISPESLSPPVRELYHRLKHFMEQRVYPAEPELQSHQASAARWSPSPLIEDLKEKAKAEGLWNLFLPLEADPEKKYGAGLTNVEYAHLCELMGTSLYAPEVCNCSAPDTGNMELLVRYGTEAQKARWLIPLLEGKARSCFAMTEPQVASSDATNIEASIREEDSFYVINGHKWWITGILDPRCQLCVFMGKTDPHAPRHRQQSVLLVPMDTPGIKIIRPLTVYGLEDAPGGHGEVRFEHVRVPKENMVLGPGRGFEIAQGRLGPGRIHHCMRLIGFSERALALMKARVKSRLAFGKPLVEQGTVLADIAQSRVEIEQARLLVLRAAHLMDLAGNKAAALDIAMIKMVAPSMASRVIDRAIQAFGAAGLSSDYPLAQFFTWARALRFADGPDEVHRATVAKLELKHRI
The experiment is described as follows: Kinobead selectivity profiling: ACAD10. Format: binding.

The target in a further experiment is T3, AURORA-A^Imut (Homo sapiens, UniProt O14965, A267W/E239R/F157E/I158E/I57V/K153E/K156E/K224E/P191W/R137E/R189E/R375E/S266W).
T3 sequence (O14965 1-403 I57V/R137E/K153E/K156E/F157E/I158E/R189E/P191W/K224E/E239R/S266W/A267W/R375E): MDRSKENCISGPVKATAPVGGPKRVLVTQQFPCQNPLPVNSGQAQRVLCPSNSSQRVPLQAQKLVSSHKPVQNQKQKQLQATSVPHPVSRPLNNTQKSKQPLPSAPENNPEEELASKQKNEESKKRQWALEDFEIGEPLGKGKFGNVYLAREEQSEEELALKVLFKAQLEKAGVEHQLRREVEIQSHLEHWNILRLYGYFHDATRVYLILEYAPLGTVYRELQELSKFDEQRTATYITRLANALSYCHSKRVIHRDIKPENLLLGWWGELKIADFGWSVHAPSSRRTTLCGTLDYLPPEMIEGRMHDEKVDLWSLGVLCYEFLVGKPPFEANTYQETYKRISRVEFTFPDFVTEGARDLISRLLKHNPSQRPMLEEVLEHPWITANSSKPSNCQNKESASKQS
The experiment is described as follows: Depletion of AURORA-A interface mutant in MV4-11 cells. It is filed as cell-based. To be noted: 12 mutated amino acids in the presumed interface with CEREBLON
The essentials:
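HiBiT-tagged wild-type or mutant AURORA-A was expressed stably in MV4-11 cells (infected twice, 24 h apart, selected 72 h after infection). Cells were exposed to serial dilutions of the test compound for 6 h and lysed with lytic detection reagent containing the LgBiT fragment. Luminescence was then read. DC50 and DCmax were derived from the concentration–response data.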

Experiment [1] deals with AURORA-B^R160L,E162T,K165R (Homo sapiens, UniProt Q96GD4, E161T/K164R/R159L). The experiment is described as follows: Immunoblot of HA-tagged AURORA-B swap mutant x3 in MV4-11 cells. Format: cell-based. To be noted: 6 hours.
For experiment [2], the target named is AURORA-A-CEREBLON complex (Homo sapiens, UniProt O14965+Q96SW2). The experiment is described as follows: HA immunoprecipitation of AURORA-A, co-precipitated CEREBLON
It is filed as binding. The following applies: MV4-11 cell extracts, 0.5 µM degrader.

Another experiment addresses T4, AURORA-A (Homo sapiens, UniProt O14965).
T4 sequence (O14965 1-403): T1 sequence (O14965 1-403 D274N) with N274D
The experiment is described as follows: AURORA-A-NanoLuc target engagement assay. Format: binding.

From paper PMC7610535 (Nature chemical biology, 2020) come the findings set out here.

Residue numbers refer to the chain shown, from its start.

Sequence of AURORA-A-CEREBLON complex (O14965 whole entry): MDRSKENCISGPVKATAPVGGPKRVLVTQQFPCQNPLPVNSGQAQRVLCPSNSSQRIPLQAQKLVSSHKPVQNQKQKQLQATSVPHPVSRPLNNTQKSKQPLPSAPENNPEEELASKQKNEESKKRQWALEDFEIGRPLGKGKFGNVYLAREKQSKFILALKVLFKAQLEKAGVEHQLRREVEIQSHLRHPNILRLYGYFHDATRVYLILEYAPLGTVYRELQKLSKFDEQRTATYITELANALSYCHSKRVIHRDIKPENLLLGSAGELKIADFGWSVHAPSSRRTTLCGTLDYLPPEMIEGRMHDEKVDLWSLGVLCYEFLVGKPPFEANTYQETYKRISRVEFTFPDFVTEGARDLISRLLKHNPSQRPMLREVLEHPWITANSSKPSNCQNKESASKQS
Sequence of AURORA-A-CEREBLON complex (Q96SW2 whole entry): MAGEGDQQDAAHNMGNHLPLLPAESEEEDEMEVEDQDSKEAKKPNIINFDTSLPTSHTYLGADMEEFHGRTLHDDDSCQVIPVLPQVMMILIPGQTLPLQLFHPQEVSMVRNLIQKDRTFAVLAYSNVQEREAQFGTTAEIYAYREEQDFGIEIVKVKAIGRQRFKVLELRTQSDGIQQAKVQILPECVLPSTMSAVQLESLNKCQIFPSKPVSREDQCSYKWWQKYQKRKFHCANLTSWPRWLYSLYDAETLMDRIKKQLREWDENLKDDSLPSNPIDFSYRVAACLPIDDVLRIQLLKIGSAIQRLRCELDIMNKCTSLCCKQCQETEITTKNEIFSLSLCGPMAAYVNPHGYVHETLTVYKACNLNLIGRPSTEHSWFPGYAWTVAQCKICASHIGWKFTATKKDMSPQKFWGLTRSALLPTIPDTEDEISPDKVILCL
Sequence of AURORA-A-CEREBLON complex (Q16531 whole entry partner): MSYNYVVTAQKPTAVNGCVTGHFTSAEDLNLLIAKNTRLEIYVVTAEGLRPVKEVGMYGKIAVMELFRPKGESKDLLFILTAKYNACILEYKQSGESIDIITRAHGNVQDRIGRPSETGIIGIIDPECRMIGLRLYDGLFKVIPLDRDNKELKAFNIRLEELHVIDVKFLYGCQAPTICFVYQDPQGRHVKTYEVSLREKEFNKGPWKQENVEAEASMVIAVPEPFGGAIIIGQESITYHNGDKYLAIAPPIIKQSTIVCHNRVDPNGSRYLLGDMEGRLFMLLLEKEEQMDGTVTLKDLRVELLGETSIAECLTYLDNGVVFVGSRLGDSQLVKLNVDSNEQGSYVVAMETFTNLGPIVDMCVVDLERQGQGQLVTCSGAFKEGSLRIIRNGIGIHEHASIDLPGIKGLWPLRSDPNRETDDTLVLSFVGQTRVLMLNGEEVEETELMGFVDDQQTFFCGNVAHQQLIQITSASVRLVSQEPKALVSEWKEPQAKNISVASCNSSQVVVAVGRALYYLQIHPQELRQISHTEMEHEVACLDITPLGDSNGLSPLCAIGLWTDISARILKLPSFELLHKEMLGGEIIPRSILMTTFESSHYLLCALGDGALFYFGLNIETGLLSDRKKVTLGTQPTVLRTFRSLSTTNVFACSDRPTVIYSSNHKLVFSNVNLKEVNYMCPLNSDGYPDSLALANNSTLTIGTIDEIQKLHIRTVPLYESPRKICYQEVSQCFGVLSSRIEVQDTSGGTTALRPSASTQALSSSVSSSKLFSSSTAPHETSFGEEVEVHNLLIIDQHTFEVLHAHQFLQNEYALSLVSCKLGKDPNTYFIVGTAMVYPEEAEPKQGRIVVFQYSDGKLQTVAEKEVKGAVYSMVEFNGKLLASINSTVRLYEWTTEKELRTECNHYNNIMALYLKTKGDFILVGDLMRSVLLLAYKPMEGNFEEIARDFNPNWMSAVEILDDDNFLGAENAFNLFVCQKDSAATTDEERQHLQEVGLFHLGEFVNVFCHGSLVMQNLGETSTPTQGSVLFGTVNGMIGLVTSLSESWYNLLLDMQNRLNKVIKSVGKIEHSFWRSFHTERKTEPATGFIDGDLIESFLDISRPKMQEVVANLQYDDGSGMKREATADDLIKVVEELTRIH
Sequence of AURORA-B^R160L,E162T,K165R (Q96GD4 1-345 isoform Q96GD4-5 R160L/E162T/K165R): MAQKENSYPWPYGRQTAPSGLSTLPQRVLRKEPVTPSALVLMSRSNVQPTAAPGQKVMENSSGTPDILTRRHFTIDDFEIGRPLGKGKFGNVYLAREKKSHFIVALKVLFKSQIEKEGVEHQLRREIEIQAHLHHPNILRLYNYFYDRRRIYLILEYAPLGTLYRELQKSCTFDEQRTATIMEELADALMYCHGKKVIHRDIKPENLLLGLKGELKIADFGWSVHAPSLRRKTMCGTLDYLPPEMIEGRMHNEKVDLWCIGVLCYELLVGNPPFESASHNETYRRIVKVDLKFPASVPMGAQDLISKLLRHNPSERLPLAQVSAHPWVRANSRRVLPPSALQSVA
Sequence of AURORA-A^K162R (O14965 whole entry I57V/K162R): as the sequence (O14965 whole entry) above, with I57V, K162R counted along it
Sequence of AURORA-A^K162R (Q96SW2 whole entry): as the sequence (Q96SW2 whole entry) above
Sequence of AURORA-A^K162R (Q16531 whole entry partner): as the sequence (Q16531 whole entry partner) above

On to `COc1cc(Nc2ncc3c(n2)-c2ccc(Cl)cc2C(c2c(F)cccc2OC)=NC3)ccc1C(=O)NCCOCCOCCNC(=O)COc1cccc2c1C(=O)N(C1CCC(=O)NC1=O)C2=O` (centres unmarked) [JB170], for which the “depletion of AURORA-A^K162R” value on AURORA-A^K162R is “depleted by JB170 to a similar degree as the unmutated protein”. The “depletion of AURORA-A^D274N” value at AURORA-A^D274N was “depleted by JB170 to a similar degree as the unmutated protein”. At ACAD10, the Kd (in general, the equilibrium constant for the complex coming apart) turned out to be 253 nM. For the same molecule, the “JB170-mediated depletion of AURORA-A^Imut” value on AURORA-A^Imut is on record as “not depleted”. The “JB170-mediated degradation of AURORA-B^R160L,E162T,K165R with respect to AURORA-A” value in experiment [1] is on record as “strongly attenuated”. In addition, in experiment [2], the “CEREBLON co-precipitation with HA-tagged AURORA-A” value was “efficient CEREBLON co-precipitation”. In addition, it took 193 nM to reach a half-maximal effect on AURORA-A (EC50). Moreover, on AURORA-A (AURORA-A vs AURORA-B, depending on experimental conditions (BRET, Kinobeads)), the “difference of affinities for AURORA-A and AURORA-B” value is recorded as 3- to 50 fold.
